In general, CC50 refers to the concentration that lowers cell viability or growth by half. The term EC50 denotes the concentration giving half of the maximal effect.

Drawing on ChEMBL document CHEMBL1938334, “Quinoline tricyclic derivatives. Design, synthesis and evaluation of the antiviral activity of three new classes of RNA-dependent RNA polymerase inhibitors” (Bioorg Med Chem, 2011), this text covers CC50 and EC50 for one compound.

Bounds are passed on as bounds.

A short description of data set [1]: Cytotoxicity against human CRL7065 cells after 96 hrs by MTT assay. It counts as cell-based, CRL-7065. Summed up: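 Foreskin fibroblasts seeded at 1×10^5 cells/mL in specific medium with 10% FCS and antibiotics; serial compound dilutions, 37 °C, 5% CO2, 96 h, under conditions allowing untreated controls at least three rounds of multiplication. MTT read-out; concentration reducing proliferation by 50% by linear regression versus untreated controls; three independent determinations.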
(In general: Formazan colour is commonly taken as a measure of viable cells.)

For data set [2], the system named is Reovirus sp. As to the kind of experiment: Antiviral activity against Reovirus type-1 3651 infected in hamster BHK21 cells assessed as inhibition of virus-induced cytopathogenicity after 3 to 4 days by MTT assay. The data set is classed as functional, organism-based. To be noted: Reovirus sp., 3651, BHK-21. Summed up: (§1)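 Host cells were seeded in 96-well plates at 3×10^4 cells/well (MDBK) or 5×10^4 cells/well (BHK-21) and grown to confluent monolayers overnight. They were infected at m.o.i. 0.01 in maintenance MEM with 0.5% inactivated FBS. Serial compound dilutions were added after 1 h. Viability was read by MTT after 3–4 days at 37 °C. EC50 was taken by linear regression against untreated controls. Mean of three determinations.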
Background: Protection from cytopathic effect is a common read-out in antiviral testing.

The test system of data set [3] is Yellow fever virus. As to the kind of experiment: Antiviral activity against Yellow fever virus 17D Stamaril Pasteur J07B01 infected in hamster BHK21 cells assessed as inhibition of virus-induced cytopathogenicity after 3 to 4 days by MTT assay. To be noted: Stamaril Pasteur J07B01, BHK-21. The data set is classed as functional, cell-based. Summed up:
as §1

The test system of data set [4] is HepG2. As to the kind of experiment: Cytotoxicity against human HepG2 cells after 96 hrs by MTT assay. To be noted: HepG2, 96 h. The data set is classed as functional. Summed up:
(§2)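 Cells were seeded at 1×10^5 cells/mL: leukaemia/lymphoma lines in RPMI-1640, solid tumour and fibroblast lines in specific media, all with 10% FCS. Serial compound dilutions were applied for 96 h at 37 °C, 5% CO2, under conditions allowing controls at least three rounds of multiplication. Viability was read by MTT. CC50 by linear regression. Mean of three determinations.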

The nature of data set [5]: Antiviral activity against Bovine viral diarrhea virus 1-NADL infected in MDBK cells assessed as inhibition of virus-induced cytopathogenicity after 3 to 4 days by MTT assay. It counts as functional, cell-based. The following applies: Bovine viral diarrhea virus isolates and strains. Put shortly: as §1
The nature of data set [6]: Cytotoxicity against BHK21 cells after 48 to 96 hrs by MTT assay. The data set is classed as cell-based, Mesocricetus auratus, BHK-21. To be noted: hamster. Put shortly: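 MDBK seeded at 6×10^5 and BHK at 1×10^6 cells/mL in MEM-Earle's with L-glutamine, 1 mM pyruvate, kanamycin, plus 10% horse serum (MDBK) or 10% FBS (BHK). Cells were grown at 37 °C, 5% CO2 with serial compound dilutions (DMSO stocks diluted in medium). Viability by MTT after 48–96 h. CC50 was taken by linear regression versus untreated controls; three independent determinations.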

Data set [7] concerns Human alphaherpesvirus 1. The data set can be described thus: Antiviral activity against Human herpesvirus 1 strain KOS infected in african green monkey Vero 76 cells assessed as reduction of virus-induced plaque formation after 3 days using crystal violet staining. It counts as functional, organism-based. To be noted: Human alphaherpesvirus 1, KOS, 72 h.
For data set [8], the system named is SK-MEL-28. The data set can be described thus: Cytotoxicity against human SK-MEL-28 cells after 96 hrs by MTT assay. To be noted: SK-MEL-28, 96 h. The data set is classed as functional. Summed up:
as §2

The test system of data set [9] is CCRF-SB. As to the kind of experiment: Cytotoxicity against human CCRF-SB cells after 96 hrs by MTT assay. The data set is classed as functional. Summed up: as §2
The nature of data set [10]: Antiviral activity against Vaccinia virus Lister Elstree infected in african green monkey Vero 76 cells assessed as reduction of virus-induced plaque formation after 3 days using crystal violet staining. It counts as functional, cell-based. To be noted: 72 h.

The compound `O=[N+]([O-])c1ccc(-c2nc3cc4cccnc4c(Cl)c3[nH]2)cc1` came in with a CC50 at 96 h in data set [1] greater than 100 µM. The EC50 in data set [2] is greater than 100 µM; in [3] it was greater than 100 µM; in [5], 1200 nM; in [7], 44 µM; in [10] it was greater than 100 µM. Further, the CC50 was 10.3 µM in data set [4], greater than 100 µM in data set [6], greater than 100 µM in data set [8] and greater than 100 µM in data set [9].
